For orientation: inhibition means the drop in the measured response relative to a control, in per cent.

The nature of assay [1]: inhibitors of TNFa-induced NFkB p65 translocation, primary screen, imaging, HUVEC, MLSMR starter and 10KST1 sets (AID 438;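 active = inhibition above 20% together with a positive visual image hit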;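 also: compound added about 3h40 before a 20 min TNFalpha stimulation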;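 as to inhibition: signal is the nuclear over cytoplasmic p65 intensity ratio per well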). Conditions: HUVEC TNFa-induced p65 nuclear translocation; cell count: measured here: nuclei count (cytotoxicity indicator), at 2.08 µM; inhibition: at 2 µM, stronger effect = higher value, 0% TNFa-plus-vehicle, 100% no-TNFa wells.
A short description of assay [2]: reduction of polyQ htt aggregates in cells – imaging, exon1htt(103Q)mCFP cells, high-content imaging, primary screen (AID 483;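 active = visual image review flags a hit and inhibition of aggregation exceeds 20%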;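 also: compound exposure lasted 3 days before fixation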;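 as to nuclei count: percent of the per-plate median nuclei count of sample wells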). Conditions: exon1htt(103Q)mCFP cell line, aggregate imaging, at 2 µM; inhibition of aggregation: stronger effect = higher value; nuclei count: measured here: cell count, toxicity.
The nature of assay [3]: endothelial E-selectin expression blockers – imaging, HUVEC, immunofluorescence, MLSMR starter and 10KST1 sets, primary screen (AID 487;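 active = visually confirmed hit in the image check and inhibition above 20%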;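 as to inhibition: signal is fraction of cell area covered by stained E-selectin grains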;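 as to nuclei count: 100% = median nuclei count of all wells on the same plate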). The following applies: HUVEC TNFalpha-induced E-selectin immunofluorescence imaging, at 2 µM; inhibition: stronger effect = higher value; nuclei count: measured here: cell number, toxicity.
Assay [4] deals with Voltage-gated potassium channel subunit beta-2 (Rattus norvegicus) (UniProt P62483). Briefly: inhibitors of rat Kvbeta2 reductase activity – biochemical, NADPH fluorescence, primary screen (AID 622;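 active = fluorescence slope higher than the sample average by over 3 SD, cut at about -0.22 in these data, passing the limit was not always enough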;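 also: slope of raw intensity against log time taken from 70 to 1610 s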). Conditions: recombinant KvBeta, 4-cyanobenzaldehyde reduction, at 10 µM, stronger effect = higher value.
Voltage-gated potassium channel subunit beta-2 (Rattus norvegicus), sequence (P62483 whole entry, looked up): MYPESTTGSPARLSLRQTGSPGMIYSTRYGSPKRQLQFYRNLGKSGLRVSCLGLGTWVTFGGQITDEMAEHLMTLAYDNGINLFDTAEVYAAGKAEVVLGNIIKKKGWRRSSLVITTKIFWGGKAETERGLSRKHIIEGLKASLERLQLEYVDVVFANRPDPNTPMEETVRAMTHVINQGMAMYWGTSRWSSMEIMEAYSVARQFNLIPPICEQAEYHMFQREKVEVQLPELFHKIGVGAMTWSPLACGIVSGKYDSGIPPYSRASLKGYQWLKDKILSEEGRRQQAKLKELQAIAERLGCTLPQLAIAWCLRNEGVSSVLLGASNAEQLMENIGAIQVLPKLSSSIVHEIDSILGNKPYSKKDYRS
Assay [5] has the same target. Put plainly: enhancers of rat Kvbeta2 NADPH turnover – biochemical, NADPH fluorescence, primary screen (AID 623;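 active = NADPH fluorescence slope more negative than the mean of all samples by about 3 SD, 99.7% confidence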;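 also: fluorescence intensity change per second fitted from 20 to 320 s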). The following applies: Recombinant KvBeta, NADPH fluorescence decrease slope, 10 min; at 10 µM; stronger effect = lower value.
Assay [6] has as its target Muscarinic acetylcholine receptor M4 (Homo sapiens) (UniProt P08173). Briefly: M4-linked GIRK flux change, two-sided – cell-based, HEK293 M4/GIRK, thallium flux, BTC-AM, M4 allosteric agonist project, primary screen (AID 625).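 Also: thallium influx through GIRK channels coupled to M4 in HEK293 cells with BTC-AM dye.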 The following applies: at 10 µM, actives lie on both sides. In outline: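 Material – HEK293 cells with M4 receptor and GIRK channels · Buffer or medium – pH 7.3 thallium assay buffer · Doses – one dose, 10 µM final · Timing – cells overnight at 37 °C, BTC-AM loading 1 h, reads 2 min total · Measured by – kinetic fluorescence with BTC-AM dye · Controls – carbachol and DMSO controls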

Assay [7] in a line: blockers of RIG-like receptor reporter activation – cell-based, Sendai virus stimulus, luciferase, 10K MLSCN set, TLR/RLR signaling modifier project, primary screen (AID 602276;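 active = inhibition at or above 50% at 10 µM; inactive = inhibition below 50%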;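 also: firefly luciferase from ISG56 promoter only with Renilla not read in this screen; 0% = Sendai virus plus DMSO and 100% = medium plus DMSO without virus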). The following applies: HEK293 RL24 IRF3 luciferase reporter, at 10 µM, stronger effect = higher value.
Assay [8] is described as follows: TLR3 IRF3 reporter activation blockers – cell-based, poly I:C stimulus, luciferase, 10K MLSCN set, primary screen (AID 602277;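 active = inhibition of the reporter signal at or above 50%; inactive = inhibition below 50%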). The following applies: HEK293-TLR3 RL24 IRF3 luciferase reporter, at 10 µM, stronger effect = higher value. (In a reporter assay the amount or activity of a reporter protein is the signal.)

The source made the active and inactive calls.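 The calls were made as follows, unless noted: active = fluorescence slope after compound addition differing from the mean of all tested samples at 99.7% confidence, mostly higher but some lower; inactive = the rest.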

Muscarinic acetylcholine receptor M4 (Homo sapiens), sequence (P08173 whole entry, looked up): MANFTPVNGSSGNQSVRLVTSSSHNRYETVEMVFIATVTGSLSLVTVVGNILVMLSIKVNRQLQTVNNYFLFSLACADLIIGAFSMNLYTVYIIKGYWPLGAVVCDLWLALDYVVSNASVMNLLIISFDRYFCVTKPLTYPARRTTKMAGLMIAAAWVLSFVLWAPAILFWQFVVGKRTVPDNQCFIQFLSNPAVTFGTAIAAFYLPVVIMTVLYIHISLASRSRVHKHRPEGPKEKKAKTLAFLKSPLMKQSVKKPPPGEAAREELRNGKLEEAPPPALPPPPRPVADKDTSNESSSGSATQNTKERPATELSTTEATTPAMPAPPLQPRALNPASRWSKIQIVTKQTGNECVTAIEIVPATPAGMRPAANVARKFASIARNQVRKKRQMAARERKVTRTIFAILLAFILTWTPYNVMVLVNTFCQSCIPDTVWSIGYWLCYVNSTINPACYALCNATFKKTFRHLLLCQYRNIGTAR

Take `Cc1ccc2c(c1)c1c(n2CC(O)Cn2c(C)nc3ccccc32)/C(=N\O)CCC1` (centres undefined): the cell count in assay [1] was determined as 459. For the same compound, the inhibition in assay [1] was 2.7% (inactive); in assay [3] it was -15.9% (inactive); in assay [7], 7.68% (inactive); in assay [8] it was -1.8% (inactive). In addition, the inhibition of aggregation in assay [2] is -25.1% (inactive). Besides, the nuclei count in assay [2] worked out at 14.1%; in assay [3], 103%. The fluorescence slope in assay [4] is -0.433 (inactive); in assay [6], 0.00656 (inactive). In addition, the NADPH fluorescence slope in assay [5] is 9.2e-05 (inactive).
Regarding `CCN1C(=O)NC(c2cc(Br)ccc2OC)C(C(=O)OC)=C1C` (centres undefined), the cell count in assay [1] is 451. For the same compound, the inhibition in assay [1] is -13.1% (inactive); in assay [3], -25.6% (inactive); in assay [7], -1.28% (inactive); in assay [8], 17.3% (inactive). In assay [2], the inhibition of aggregation is 2.4% (inactive). The nuclei count in assay [2] worked out at 92%; in assay [3], 89.2%. The fluorescence slope is -0.491 (inactive) in assay [4] and 0.00605 (inactive) in assay [6]. The NADPH fluorescence slope in assay [5] was 3.4e-05 (inactive).
As for `O=C(O)c1cc(/C=N\O)ccc1OCc1ccccc1`, in assay [1], the cell count stood at 697. Also, the inhibition in assay [1] was -6.9% (inactive); in assay [3], -30.9% (inactive); in assay [7], -0.244% (inactive); in assay [8] it was 11.6% (inactive). Moreover, the inhibition of aggregation in assay [2] is 2.9% (inactive). In addition, the values for the nuclei count in assay [2] and in assay [3] were 112% and 104%, respectively. In addition, the fluorescence slope in assay [4] was -0.545 (inactive); in assay [6], 0.007 (inactive). In assay [5], the NADPH fluorescence slope was -1.3e-05 (inactive).
As to `Cc1cc(NC(=O)Cn2cnc3c2c(=O)n(C)c(=O)n3C)n(-c2ccccc2)n1`, the cell count in assay [1] was found to be 580. Besides, the inhibition in assay [1] is -38.9% (inactive); in assay [3], 22.7% (inactive); in assay [7] it was 13.4% (inactive); in assay [8] it was 17% (inactive). Further, the inhibition of aggregation in assay [2] was 1.1% (inactive). Moreover, the nuclei count in assay [2] stood at 99.2%; in assay [3], 68.4%. For the same compound, the fluorescence slope in assay [4] was -0.33 (inactive); in assay [6] it was 0.00675 (inactive). Besides, in assay [5], the NADPH fluorescence slope is -8.3e-05 (inactive).
For `COCCN1CN(S(=O)(=O)c2ccccc2)c2nc3ccccc3nc21`, the cell count in assay [1] amounted to 307. Also, the inhibition is 8.3% (inactive) in assay [1], -47.3% (inactive) in assay [3], 13.6% (inactive) in assay [7] and 17.4% (inactive) in assay [8]. Besides, in assay [2], the inhibition of aggregation was -0.3% (inactive). Besides, the nuclei count was found to be 94.4% in assay [2] and 160% in assay [3]. Besides, the values for the fluorescence slope in assay [4] and in assay [6] were -0.54 (inactive) and 0.00322 (inactive), respectively. In addition, the NADPH fluorescence slope in assay [5] was -0.000125 (inactive).
Take `Cc1ccc(C(=O)Nc2ccc3c(c2)OCO3)o1`: the cell count in assay [1] was 466. Besides, the inhibition in assay [1] is 0% (inactive); in assay [3], -17.5% (inactive); in assay [7] it was -40.3% (inactive); in assay [8], -49.6% (inactive). Besides, in assay [2], the inhibition of aggregation was -13.9% (inactive). Moreover, the nuclei count in assay [2] was found to be 106%; in assay [3], 121%. In addition, the fluorescence slope in assay [4] was -0.603 (inactive); in assay [6], 0.00576 (inactive). For the same compound, the NADPH fluorescence slope in assay [5] is -2.2e-05 (inactive).
As to `CCN1CCN(CCCNC(=O)c2cn(CCOC)c(=O)c3c2c2ccccc2n3C)CC1`, the cell count in assay [1] turned out to be 451. Also, the inhibition in assay [1] was -6.3% (inactive); in assay [3], -2.9% (inactive); in assay [7], -6.82% (inactive); in assay [8], 0.455% (inactive). For the same compound, in assay [2], the inhibition of aggregation is 5.8% (inactive). Besides, the nuclei count was determined as 103% in assay [2] and 106% in assay [3]. For the same compound, the figures for the fluorescence slope in assay [4] and in assay [6] were -0.569 (inactive) and 0.00513 (inactive), respectively. The NADPH fluorescence slope in assay [5] was -1.9e-06 (inactive).
Turning to `O=C(COC(=O)c1cc(S(=O)(=O)N2CCOCC2)ccc1O)NCC1CCCO1` (centres undefined), the cell count in assay [1] is 426. Also, the inhibition was 9.7% (inactive) in assay [1], -39.1% (inactive) in assay [3], 15.4% (inactive) in assay [7] and 24.6% (inactive) in assay [8]. Besides, the inhibition of aggregation in assay [2] is -4.1% (inactive). The nuclei count in assay [2] was found to be 88.7%; in assay [3], 113%. Further, the fluorescence slope was -0.345 (inactive) in assay [4] and 0.00615 (inactive) in assay [6]. Moreover, the NADPH fluorescence slope in assay [5] is 5.4e-05 (inactive).
Take `Cc1nc2nc(SCC(=O)NCc3ccco3)nn2c(C)c1Cc1ccccc1`: the cell count in assay [1] amounted to 457. For the same compound, the inhibition in assay [1] was 1.4% (inactive); in assay [3] it was -10.5% (inactive); in assay [7], -7.73% (inactive); in assay [8], 0.532% (inactive). Also, the inhibition of aggregation in assay [2] was -6.7% (inactive). For the same compound, the values for the nuclei count in assay [2] and in assay [3] were 112% and 126%, respectively. Besides, the values for the fluorescence slope in assay [4] and in assay [6] were -0.353 (inactive) and 0.0066 (inactive), respectively. Further, the NADPH fluorescence slope in assay [5] was -2.9e-05 (inactive).

The record behind these values is PubChem BioAssay.
